Source: ChEMBL document CHEMBL3045256, “Design, synthesis, structure, and acaricidal/insecticidal activity of novel spirocyclic tetronic acid derivatives containing an oxalyl moiety” (2011)

Key:
Format in all cases: functional
Tetranychus cinnabarinus [1] = experiment: Acaricidal activity against larvae of Tetranychus cinnabarinus (carmine spider mite) in sieva bean leaves assessed as mortality at 10 mg/kg at 25 +/-1 degC treated for 3 secs measured after 4 days; conditions: 96 h
Ostrinia nubilalis = experiment: Stomach toxicity against third-instar larval stage of Ostrinia nubilalis (European corn borer) in corn leaves assessed as mortality at 600 mg/kg at 25 +/-1 degC treated for 3-5 secs before larval infestation after 4 days by leaf-dip method; conditions: 96 h
Procedure, shortened: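 Corn leaf disks (about 5 cm) were dipped for 3–5 s and air-dried. Each disk was placed in a 7 cm glass vessel with 10 third-instar corn borer larvae. Percentage mortality was scored 4 days after treatment. Controls were acetone-treated leaves. Run at 25 ± 1 °C.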

Tetranychus cinnabarinus [2] = experiment: Acaricidal activity against eggs of Tetranychus cinnabarinus (carmine spider mite) in sieva bean leaves assessed as mortality at 5 mg/kg at 25 +/-1 degC treated for 3 secs measured after 4 days; conditions: 96 h
Helicoverpa armigera = experiment: Stomach toxicity against third-instar larval stage of Helicoverpa armigerain compound-pretreated corn leaves assessed as mortality at 600 mg/kg at 25 +/-1 degC after 4 days by leaf-dip method
Procedure, shortened: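 Leaf-dip assay on cotton bollworm. Corn leaves were dipped in test solution and air-dried. The treated pieces were placed individually into 24-hole boxes. Run at 25 ± 1 °C.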

Mythimna separata [3] = experiment: Stomach toxicity against fourth-instar larval stage of Mythimna separata (Oriental armyworm) in compound-pretreated corn leaves assessed as mortality at 600 mg/kg at 25 +/-1 degC after 4 days
Procedure, shortened: (§1)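 Foliar application to oriental armyworm. Single corn leaves were laid on moistened filter paper in Petri dishes. Bioassays were run at 25 ± 1 °C.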

Tetranychus cinnabarinus [4] = experiment: Acaricidal activity against larvae of Tetranychus cinnabarinus (carmine spider mite) in sieva bean leaves assessed as mortality at 5 mg/kg at 25 +/-1 degC treated for 3 secs measured after 4 days; conditions: 96 h
Tetranychus cinnabarinus [5] = experiment: Acaricidal activity against larvae of Tetranychus cinnabarinus (carmine spider mite) in sieva bean leaves assessed as mortality at 0.5 mg/kg at 25 +/-1 degC treated for 3 secs measured after 4 days; conditions: 96 h
Tetranychus cinnabarinus [6] = experiment: Acaricidal activity against eggs of Tetranychus cinnabarinus (carmine spider mite) in sieva bean leaves assessed as mortality at 2.5 mg/kg at 25 +/-1 degC treated for 3 secs measured after 4 days; conditions: 96 h
Mythimna separata [7] = experiment: Stomach toxicity against fourth-instar larval stage of Mythimna separata (Oriental armyworm) in compound-pretreated corn leaves assessed as mortality at 50 mg/kg at 25 +/-1 degC after 4 days; procedure, shortened: as §1
Tetranychus cinnabarinus [8] = experiment: Acaricidal activity against eggs of Tetranychus cinnabarinus (carmine spider mite) in sieva bean leaves assessed as mortality at 1 mg/kg at 25 +/-1 degC treated for 3 secs measured after 4 days; conditions: 96 h
Tetranychus cinnabarinus [9] = experiment: Acaricidal activity against larvae of Tetranychus cinnabarinus (carmine spider mite) in sieva bean leaves assessed as mortality at 2.5 mg/kg at 25 +/-1 degC treated for 3 secs measured after 4 days; conditions: 96 h
Tetranychus cinnabarinus [10] = experiment: Acaricidal activity against eggs of Tetranychus cinnabarinus (carmine spider mite) in sieva bean leaves assessed as mortality at 0.5 mg/kg at 25 +/-1 degC treated for 3 secs measured after 4 days; conditions: 96 h
Mythimna separata [11] = experiment: Stomach toxicity against fourth-instar larval stage of Mythimna separata (Oriental armyworm) in compound-pretreated corn leaves assessed as mortality at 100 mg/kg at 25 +/-1 degC after 4 days; procedure, shortened: as §1
Plutella xylostella = experiment: Stomach toxicity against third-instar larval stage of Plutella xylostella (diamondback moth) in cabbage leaves assessed as mortality at 200 mg/kg at 25 +/-1 degC treated for 3 secs before larval infestation after 4 days by leaf-dip method; conditions: 96 h
Procedure, shortened: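 Cabbage leaf disks (6 cm × 2 cm) were dipped in test solution for 3 s and air-dried. Each disk was placed in a glass tube and given seven third-instar diamondback moth larvae. Percentage mortality was scored after 4 days. Controls were water and dimethylformamide. Each treatment was done three times at 25 ± 1 °C.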

Tetranychus cinnabarinus [12] = experiment: Acaricidal activity against larvae of Tetranychus cinnabarinus (carmine spider mite) in sieva bean leaves assessed as mortality at 1 mg/kg at 25 +/-1 degC treated for 3 secs measured after 4 days; conditions: 96 h
Tetranychus cinnabarinus [13] = experiment: Acaricidal activity against eggs of Tetranychus cinnabarinus (carmine spider mite) in sieva bean leaves assessed as mortality at 0.25 mg/kg at 25 +/-1 degC treated for 3 secs measured after 4 days; conditions: 96 h
Tetranychus cinnabarinus [14] = experiment: Acaricidal activity against eggs of Tetranychus cinnabarinus (carmine spider mite) in sieva bean leaves assessed as mortality at 0.05 mg/kg at 25 +/-1 degC treated for 3 secs measured after 4 days; conditions: 96 h
Tetranychus cinnabarinus [15] = experiment: Ratio of mortality against eggs of Tetranychus cinnabarinus (carmine spider mite) to mortality against larvae of carmine spider mite
Tetranychus cinnabarinus [16] = experiment: Acaricidal activity against eggs of Tetranychus cinnabarinus (carmine spider mite) in sieva bean leaves assessed as mortality at 25 +/-1 degC treated for 3 secs measured after 4 days
Tetranychus cinnabarinus [17] = experiment: Toxicity ratio of spiromesifen LC50 to compound LC50 for eggs of Tetranychus cinnabarinus (carmine spider mite) treated for 3 secs measured after 4 days
Tetranychus cinnabarinus [18] = experiment: Acaricidal activity against eggs of Tetranychus cinnabarinus (carmine spider mite) in sieva bean leaves assessed as mortality at 0.1 mg/kg at 25 +/-1 degC treated for 3 secs measured after 4 days; conditions: 96 h

SMILES	mortality at 10 mg/kg (Tetranychus cinnabarinus [1])	mortality at 600 mg/kg (Ostrinia nubilalis)	mortality at 5 mg/kg (Tetranychus cinnabarinus [2])	mortality at 600 mg/kg (Helicoverpa armigera)	mortality at 600 mg/kg (Mythimna separata [3])	mortality at 5 mg/kg (Tetranychus cinnabarinus [4])	mortality at 0.5 mg/kg (Tetranychus cinnabarinus [5])	mortality at 2.5 mg/kg (Tetranychus cinnabarinus [6])	mortality at 1 mg/kg (Tetranychus cinnabarinus [8])	mortality at 2.5 mg/kg (Tetranychus cinnabarinus [9])	mortality at 0.5 mg/kg (Tetranychus cinnabarinus [10])	mortality at 1 mg/kg (Tetranychus cinnabarinus [12])	mortality at 0.25 mg/kg (Tetranychus cinnabarinus [13])	further results
C#CCOC(=O)C(=O)OC1=C(c2c(C)cc(C)cc2C)C(=O)OC12CCCC2	30%	70%	30%	20%	50%	0%								
Cc1cc(C)c(C2=C(OC(=O)C(=O)Oc3ccccc3)C3(CCCC3)OC2=O)c(C)c1	100%	60%	100%	20%		90%	20%	100%	70%	80%	50%	50%		mortality at 50 mg/kg (Mythimna separata [7]): 0%; mortality at 100 mg/kg (Mythimna separata [11]): 100%; mortality at 200 mg/kg (Plutella xylostella): 60%
Cc1cc(C)c(C2=C(OC(=O)C(=O)Oc3ccc(Cl)cc3)C3(CCCC3)OC2=O)c(C)c1	100%	50%	100%	30%	70%	90%	0%	100%	90%	70%	80%	60%	60%	
Cc1cc(C)c(C2=C(OC(=O)C(=O)Oc3ccc(C(C)(C)C)cc3)C3(CCCC3)OC2=O)c(C)c1	100%	10%	90%	10%	80%	90%	40%	70%	50%	90%		60%		
CCN(CC)C(=O)C(=O)OC1=C(c2c(C)cc(C)cc2C)C(=O)OC12CCCC2	100%	30%	100%	20%		100%		100%	60%	90%	0%	70%		mortality at 50 mg/kg (Mythimna separata [7]): 40%; mortality at 100 mg/kg (Mythimna separata [11]): 100%; mortality at 200 mg/kg (Plutella xylostella): 85%
Cc1cc(C)c(C2=C(OC(=O)C(=O)N(C(C)C)C(C)C)C3(CCCC3)OC2=O)c(C)c1	100%	80%	100%	40%	50%	80%		100%	100%	40%	100%		80%	mortality at 0.05 mg/kg (Tetranychus cinnabarinus [14]): 10%; Ratio (Tetranychus cinnabarinus [15]): 25; LC50 (Tetranychus cinnabarinus [16]): 0.1147 mg/kg; RatioLC50 (Tetranychus cinnabarinus [17]): 1.4; mortality at 0.1 mg/kg (Tetranychus cinnabarinus [18]): 40%
Cc1cc(C)c(C2=C(OC(=O)C(=O)N3CCCCC3)C3(CCCC3)OC2=O)c(C)c1	100%	40%	100%	30%	40%	90%		100%	100%	70%	100%		100%	mortality at 0.05 mg/kg (Tetranychus cinnabarinus [14]): 30%; Ratio (Tetranychus cinnabarinus [15]): 25; LC50 (Tetranychus cinnabarinus [16]): 0.0675 mg/kg; RatioLC50 (Tetranychus cinnabarinus [17]): 2.3; mortality at 0.1 mg/kg (Tetranychus cinnabarinus [18]): 60%
